In publication PMC4818360 (Iranian Journal of Basic Medical Sciences, 2016):

How the values were obtained:
[1] = DPPH free radical scavenging assay; settings: methanolic solutions, 30 min, 517 nm, mean ± SD (n = 3)
Method in brief: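 DPPH stock (60 μM in methanol), 1 ml, mixed with 1 ml of test compound or standard at 0.0125, 0.025, 0.05, 0.1 and 0.2 mg/ml. Shaken, left 30 min, then read at 517 nm. Scavenging % = (Ac−At)/Ac×100, where the control holds all reagents except the compound. BHT was the standard. IC50 came from logarithmic non-linear regression; three replicates.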

[2] = target: mushroom tyrosinase (EC 1.14.18.1) (Agaricus bisporus, UniProt C7FF04); test: biochemical
mushroom tyrosinase (EC 1.14.18.1), sequence (C7FF04 1-392): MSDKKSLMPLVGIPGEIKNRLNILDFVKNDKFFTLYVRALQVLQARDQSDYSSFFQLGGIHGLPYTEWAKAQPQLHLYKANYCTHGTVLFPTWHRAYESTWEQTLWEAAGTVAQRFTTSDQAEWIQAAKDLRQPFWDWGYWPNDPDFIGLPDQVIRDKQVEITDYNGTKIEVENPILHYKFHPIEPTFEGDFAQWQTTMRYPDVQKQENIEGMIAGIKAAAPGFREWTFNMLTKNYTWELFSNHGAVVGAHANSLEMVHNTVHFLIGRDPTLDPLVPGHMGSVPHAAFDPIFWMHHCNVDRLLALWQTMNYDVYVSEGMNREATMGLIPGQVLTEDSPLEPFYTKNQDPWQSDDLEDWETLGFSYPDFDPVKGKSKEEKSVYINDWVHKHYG

[3] = Hydrogen peroxide scavenging assay; settings: at 0.312 mg/ml, 20 min, 230 nm, mean ± SD (n = 3)
Method in brief: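 H2O2 was made at 40 mM in saline phosphate buffer, pH 7.4, and its level checked at 230 nm. 100 μl of methanolic test compound or standard solution (0.312 mg/ml) went into 2 ml of H2O2 solution. A230 was read after 20 min against a blank of compound in buffer without H2O2. Scavenging % = (Ac−At)/Ac×100. BHT and gallic acid were standards; three replicates.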

SMILES	IC50 values for DPPH [1] [µg/mL]	IC50 [2] [µM]	H2O2 Scavenging [3] [%]
O=c1cc(CNc2cccc([N+](=O)[O-])c2)[nH]cc1O [Compound 11, 5-Hydroxy-2-[(3-nitrophenylamino)methyl]pyridin-4(1H)-one]	25.17 ± 1.8	217 ± 9	61.77±1.16
O=C(O)c1cc(O)c(O)c(O)c1 [Galic acid, gallic acid, reference compound]	–	–	97.39±0.76
Cn1cc(O)c(=O)cc1CNc1ccc(O)cc1 [Compound 3, 5-Hydroxy-2-[(4-hydroxyphenylamino)methyl]-1-methylpyridin-4(1H)-one]	34.38 ± 1.9	404 ± 14	63.70±1.49
Cc1cc(C(C)(C)C)c(O)c(C(C)(C)C)c1 [BHT, Butylated hydroxyl toluene, reference compound]	49.19 ± 1.7	–	78.52±1.85
COc1ccc(NCc2cc(=O)c(O)cn2C)cc1 [Compound 2, 5-Hydroxy-2-[(4-methoxyphenylamino)methyl]-1-methylpyridin-4(1H)-one]	44.62 ± 2.9	617 ± 19	64.97±0.96
